TRPC4 inh = TRPC4 (mouse) channel inhibition | HEK293 TRPC4beta/mu-opioid, DAMGO-evoked Fluo4 calcium flux; active compounds read low | B-score at 10 µM | 300,000 tested, 0.39% active | AID 2247;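 active means B-score over 3 SD under the library average, no early fluorescence shift, positive overall ratio signal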
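Signal: kinetic Fluo4 fluorescence imaging of calcium influx. Material: stable TRPC4beta/mu-opioid receptor HEK293 cells. Probe or stimulus: DAMGO in two steps, submaximal then maximal.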
TRPC4 agonist = TRPC4 (mouse) channel activation; B-score at 10 µM; HEK293 TRPC4beta/mu-opioid, Fluo4 calcium fluorescence; active compounds read high; 310,000 tested, 0.49% active; AID 2237;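 active means B-score above 5 SD of library B-scores, and initial fluorescence ratio not above library mean plus 5 SD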;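 further: positive B-score marks a calcium rise read as TRPC4 activation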
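Test system: HEK293 cells stably co-expressing mouse TRPC4beta and mu-opioid receptor | Schedule: Fluo4 dye loading 45 min at room temperature, 110 s recording | Measured by: Kinetic Fluo4 calcium fluorescence, 5 s baseline at 1 Hz | Evaluation: B score of integrated ratio | Controls: Buffer (low) and maximal DAMGO (high)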
TRPC6 inhibitor = inhibitors of mouse TRPC6 channel | B-score at 10 µM | 310,000 tested, 1.1% active | HEK293-TRPC6, membrane potential dye, ACh-evoked depolarization; active compounds read low;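 active means B-score under library mean minus 3 SD, initial fluorescence not abnormally high, positive integrated signal ratio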;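 further: B-score derived from integrated fluorescence ratio over the kinetic read; more negative B-score means stronger inhibition of depolarization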
Target sequence (Q61143 whole entry, looked up): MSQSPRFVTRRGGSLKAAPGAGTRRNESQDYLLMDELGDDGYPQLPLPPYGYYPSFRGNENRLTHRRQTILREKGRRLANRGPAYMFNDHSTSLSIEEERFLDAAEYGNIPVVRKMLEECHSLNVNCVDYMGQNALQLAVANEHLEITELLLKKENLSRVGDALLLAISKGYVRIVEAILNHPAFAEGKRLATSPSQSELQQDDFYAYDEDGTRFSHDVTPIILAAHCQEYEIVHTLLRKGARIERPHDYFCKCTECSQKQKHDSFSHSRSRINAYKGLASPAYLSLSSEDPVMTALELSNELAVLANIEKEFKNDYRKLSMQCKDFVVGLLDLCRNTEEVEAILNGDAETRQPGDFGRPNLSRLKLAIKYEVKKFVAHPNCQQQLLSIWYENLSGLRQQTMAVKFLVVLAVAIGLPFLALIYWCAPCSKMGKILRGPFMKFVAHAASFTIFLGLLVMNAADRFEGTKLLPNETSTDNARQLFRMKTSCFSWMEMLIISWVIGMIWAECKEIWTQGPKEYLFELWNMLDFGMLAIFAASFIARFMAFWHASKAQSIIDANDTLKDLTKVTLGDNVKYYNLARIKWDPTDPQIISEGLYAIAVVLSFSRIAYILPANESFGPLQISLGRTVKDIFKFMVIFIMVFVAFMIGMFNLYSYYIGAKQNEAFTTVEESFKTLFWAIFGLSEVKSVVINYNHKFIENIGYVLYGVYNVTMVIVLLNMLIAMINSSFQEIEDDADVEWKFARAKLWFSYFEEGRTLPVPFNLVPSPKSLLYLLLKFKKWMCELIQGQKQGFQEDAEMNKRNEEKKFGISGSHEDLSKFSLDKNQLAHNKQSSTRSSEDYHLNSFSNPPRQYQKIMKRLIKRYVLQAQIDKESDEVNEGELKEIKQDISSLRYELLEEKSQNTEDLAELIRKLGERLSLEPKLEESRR
TRPC6 activator = activates the mouse TRPC6 cation channel | HEK293-TRPC6 membrane potential dye fluorescence; active compounds read high | B-score at 10 µM | 310,000 tested, 0.13% active | AID 2550;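 active means B-score of the integrated fluorescence ratio above library mean plus 3 SD, and starting fluorescence ratio within library mean plus 5 SD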;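 further: higher score means more depolarization so channel activation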
TRPC4 potent = allosterically enhances the mouse TRPC4 cation channel; Q9QUQ5; HEK293 TRPC4beta/mu-opioid, DAMGO EC20, Fluo-4 Ca2+ flux; active compounds read high; B-score at 10 µM; 310,000 tested, 0.42% active; AID 2227;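 active means B-score of calcium response area above 5 SD of library B-scores, with initial fluorescence ratio within 5 SD of library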;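 further: B-score of integrated fluorescence ratio over time as area under calcium response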
TRPC4 sel inh 2 = second selectivity test of TRPC6 inhibitors: effect on mouse TRPC4; shares compounds with TRPC6 inhibitor; 920 tested, 42% active; HEK293 TRPC4/MOR, membrane potential dye fluorescence; channel activated by saturating DAMGO dose; inhibition, % at 10 µM;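 active means compounds whose fluorescence signal differed from control wells by over 3 SD, either direction, in both duplicate plates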
TRPC4 spec = mouse TRPC4 off-target activity of TRPC6 inhibitors; AID 2777; HEK293 TRPC4/mu-opioid, membrane potential fluorescence; shares compounds with TRPC6 inhibitor; 920 tested, 61% active; activity change, negative = inhibition, % at 10 µM;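 active means rise or fall in signal beyond 3 SD of buffer-only wells in both replicate plates, either sign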;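 further: integrated kinetic ratio of fluorescence range over baseline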
HEK293 MPD ctr 2-1 = second check of TRPC6 inhibitor effects in parental HEK293 cells; 920 tested, 31% active; shares compounds with TRPC6 inhibitor; parental HEK293 membrane potential dye fluorescence; maximal acetylcholine challenge after compound addition; signal change vs control, % at 10 µM;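 active means membrane potential signal moving either way by over 3 SD of the maximum-effect control, in both duplicate plates, meaning non-specific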
HEK293 MPD ctr-1 = parental HEK293 nonspecific activity of TRPC6 inhibitors | shares compounds with TRPC6 inhibitor | parental HEK293 membrane potential dye fluorescence | membrane potential signal change, % at 10 µM | 920 tested, 60% active | AID 2780;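 active means membrane potential signal shifting up or down by more than 3 SD of buffer-only wells, on both duplicate plates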
HEK293 MPD ctr-2 = checks TRPC6 modulator effects in parental HEK293 cells; shares compounds with TRPC6 inhibitor; membrane potential dye fluorescence; membrane potential signal change, % at 10 µM; 2,400 tested, 51% active;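 active means membrane potential signal moves up or down beyond 5 SD from buffer-only wells, on both duplicate plates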
HEK293 MPD ctr 2-2 = parental HEK293 nonspecific activity of TRPC6 modulators, second screen; AID 488926; membrane potential dye fluorescence; after compound, maximal acetylcholine stimulation; 2,400 tested, 14% active; shares compounds with TRPC6 inhibitor; inhibition, % at 10 µM;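 active means membrane potential signal drops by more than 5 SD from the mean control signal, in both duplicate plates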;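 further: plate controls were acetylcholine ECmax control wells for no effect and buffer only wells for full effect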
TRPC4 ctr mod = selectivity of TRPC6 modulators against mouse TRPC4. AID 488927. shares compounds with TRPC6 inhibitor. percent change from control (negative = decrease, positive = increase), % at 10 µM. HEK293 TRPC4/mu-opioid, membrane potential fluorescence. 2,400 tested, 69% active;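 active means membrane potential signal moved up or down beyond 5 SD of buffer control wells, in both duplicate plates, actives on both sides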;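 further: plate controls were assay buffer wells for no effect and DAMGO maximal-effect wells for full effect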
TRPC4/MOR inh 2 = second selectivity test of TRPC6 modulators against mouse TRPC4; shares compounds with TRPC6 inhibitor; HEK293 TRPC4/mu-opioid, membrane potential dye fluorescence; stimulated with maximal-effect DAMGO; inhibition, % at 10 µM; 2,400 tested, 55% active; AID 488928;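 active means drop in membrane potential signal beyond 5 SD of the control wells in both duplicate plates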;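 further: TRPC4 counter screen for TRPC6 hits run under conditions tuned for TRPC6 not TRPC4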
TRPC6 inh conf = confirmation of mouse TRPC6 inhibitors; shares compounds with TRPC6 inhibitor; HEK293-TRPC6, membrane potential dye, ACh-evoked depolarization; inhibition, % at 10 µM; 3,300 tested, 43% active;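 active means fluorescence ratio falls more than 5 SD below the full-stimulation control mean, in both duplicate runs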;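 further: integrated fluorescence ratio of peak minus minimum over baseline after agonist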
TRPC6 act confirm = mouse TRPC6 activator confirmation. 2,800 tested, 11% active. shares compounds with TRPC6 inhibitor. activation, % at 10 µM. HEK293-TRPC6 membrane potential dye fluorescence, FDSS;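 active means ratio signal rise beyond 5 SD above unstimulated control wells' mean, seen in both duplicate runs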;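 further: plate controls were buffer EC0 wells for no effect and acetylcholine ECmax response for full effect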
An asterisk follows results filed as active; i = inactive; nt = no result given. An excerpt weighted towards active compounds, which were near 2.3% of everything screened.

SMILES | TRPC4 inh | TRPC4 agonist | TRPC6 inhibitor | TRPC6 activator | TRPC4 potent | HEK293 MPD ctr-2 | HEK293 MPD ctr 2-2 | TRPC4 ctr mod | TRPC4/MOR inh 2 | TRPC6 inh conf | TRPC6 act confirm | others
CC(=O)c1ccc(Nc2cc(C)nc3c(C)cc(C)cc23)cc1 | -6* | i | -6.86* | i | i | nt | nt | nt | nt | i | i | TRPC4 sel inh 2=i;TRPC4 spec=-20.6%*;HEK293 MPD ctr 2-1=i;HEK293 MPD ctr-1=-327.0%*
Cn1c(CNc2ccc(Cl)cc2)nc2ccccc21 | i | i | i | i | i | nt | nt | nt | nt | nt | nt
CCOC(=O)CN1C(=O)C(=O)N(Cc2cccc(C)c2)C1=O | i | i | i | i | i | nt | nt | nt | nt | nt | nt
COc1ccc(-c2csc(N(CCCN(C)C)C(=O)c3ccc(Br)cc3)n2)cc1 | i | i | i | i | i | nt | nt | nt | nt | nt | nt
COc1ccc(NC(=O)C2CCN(S(=O)(=O)c3ccc(OC)c(OC)c3)CC2)cc1 | i | i | i | i | i | nt | nt | nt | nt | nt | nt
Cc1nn2c(=O)cc(COC(=O)c3ccc(S(=O)(=O)N4CCCCC4)cc3)nc2s1 | i | i | i | i | i | nt | nt | nt | nt | nt | nt
Fc1ccc(CN2CCCCCCC2)cc1 | i | i | i | i | i | nt | nt | nt | nt | nt | nt
CCN(CC)CCCN(C(=O)c1ccccc1C)c1nc(-c2ccc(OC)cc2)cs1 | i | i | i | i | i | nt | nt | nt | nt | nt | nt
Cc1ccc(Oc2ccc(NC(=O)Cn3ccsc3=N)cc2)cc1 | i | 60* | -8.29* | i | i | nt | nt | nt | nt | 89.0%* | i | TRPC4 sel inh 2=29.0%*;TRPC4 spec=i;HEK293 MPD ctr 2-1=i;HEK293 MPD ctr-1=i
Cn1cnnc1SCC(=O)Nc1cc(S(=O)(=O)N2CCCCC2)ccc1Cl | i | i | i | i | i | nt | nt | nt | nt | nt | nt
N#Cc1c2c(c(NCCCN3CCOCC3)n3c1nc1ccccc13)CCC2 | i | i | -6* | i | i | -173.0%* | 70.5%* | -35.5%* | 51.5%* | 46.5%* | i
COc1ccc2c(c1)N(C)/C(=C1/SC(=NCc3ccccc3)N(c3ccccc3)C1=O)S2 | i | i | -6.46* | i | i | i | i | i | i | i | i
CCOC(=O)Cn1c(-c2ccccn2)nc2ccccc21 | i | i | i | i | i | nt | nt | nt | nt | nt | nt
CC1(C)Cc2nc3oc4c(=O)n(CC(=O)Nc5ccc(Cl)cc5)cnc4c3cc2CO1 | i | i | -8.32* | i | i | nt | nt | nt | nt | i | i | TRPC4 sel inh 2=i;TRPC4 spec=i;HEK293 MPD ctr 2-1=i;HEK293 MPD ctr-1=i
S=c1[nH]nc(Cc2ccccc2)n1Cc1ccco1 | i | i | -8.33* | i | i | nt | nt | nt | nt | 64.8%* | i | TRPC4 sel inh 2=i;TRPC4 spec=i;HEK293 MPD ctr 2-1=13.5%*;HEK293 MPD ctr-1=i
CCc1ccc(NC(=O)CCC(=O)N2CCSc3ccccc32)cc1 | i | i | i | i | i | nt | nt | nt | nt | nt | nt
Cn1cc(CN2CCC(n3nccc3NC(=O)c3ccccc3Cl)CC2)c2ccccc21 | i | i | -5.63* | i | i | i | i | i | 70.0%* | i | i
COC(=O)c1c(NC(=O)CN2CCN(Cc3ccc4c(c3)OCO4)CC2)sc(C)c1C | i | i | i | i | i | nt | nt | nt | nt | nt | nt
CCOC(=O)Nc1ccc2c(c1)N(C(=O)N1CCN(C)CC1)c1ccccc1S2 | i | i | -5.3* | i | i | i | i | i | 36.5%* | i | i
Cc1ccc2nc(C)cc(N3CCOCC3)c2c1 | i | i | -10.8* | i | i | -300.5%* | 96.5%* | -45.0%* | 69.0%* | 75.0%* | i
CCn1nccc1C(=O)Nc1nc2ccccc2n1CCN1CCCCC1 | i | i | -6.85* | i | i | nt | nt | nt | nt | i | i | TRPC4 sel inh 2=67.5%*;TRPC4 spec=-10.6%*;HEK293 MPD ctr 2-1=i;HEK293 MPD ctr-1=i
c1ccc(Cn2c(CNc3nc4ccccc4n3CCN3CCCCC3)nc3ccccc32)cc1 | i | i | -6.65* | i | i | nt | nt | nt | nt | i | i | TRPC4 sel inh 2=59.0%*;TRPC4 spec=11.1%*;HEK293 MPD ctr 2-1=284.5%*;HEK293 MPD ctr-1=6.9%*
CCCCN(C)C(=O)Cn1nc(Cc2ccncc2)c2ccccc2c1=O | i | i | i | i | i | nt | nt | nt | nt | nt | nt
CCOc1ccc2nc(NC(=O)CSc3nc(-c4ccccc4)c(C#N)c(=O)[nH]3)sc2c1 | i | i | i | 11.6* | i | i | i | 19.5%* | i | i | 36.5%*
CCOC(=O)C1(Cc2cccc(F)c2)CCN(Cc2ccc(COC)o2)CC1 | i | i | i | i | i | nt | nt | nt | nt | nt | nt
O=C1CC(N2CCSCC2)C(=O)N1c1cccc(Cl)c1 (configuration not stated) | i | i | i | i | i | nt | nt | nt | nt | nt | nt
COC(=O)c1[nH]c2ccccc2c1NC(=O)CN1CCN(Cc2ccc3c(c2)OCO3)CC1 | i | i | -5.62* | i | i | i | i | i | 66.0%* | 57.0%* | i
Cc1cccc(C(C)C)c1NC(=O)Cc1ccc(S(=O)(=O)N2CCOCC2)s1 | i | i | i | i | i | nt | nt | nt | nt | nt | nt
